# Results taken from ChEMBL document CHEMBL4371088, “Analysis of chain length, substitution patterns, and unsaturation of AM-404 derivatives as 20S proteasome stimulators” (Bioorg Med Chem Lett, 2019).
# Columns and labels:
# HEK-293T [1] = assay: Cytotoxicity against HEK293T cells at 25 to 50 uM after 24 hrs by LDH assay; settings: human
# [2] = biological target: 20S proteasome (Homo sapiens) (UniProt P49721+P20618+P28074+P28062+P28065+P28072+P25786+P25787+P25788+P25789+P28066+P60900+O14818+Q8TAA3+P40306+A5LHX3+P49720+P28070+Q99436); assay: Stimulation of human 20S proteasome at EC50 using 11 amino acid FRET peptide as substrate measured every 2 mins over 1 hr by FRET assay relative to control; assay type: protein-complex assay
# How it was run: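 Purified human 20S core particle incubated with an 11-residue reporter peptide carrying a FRET pair. Hydrolysis rate of the peptide is calculated with and without stimulator and expressed as percent increase over basal hydrolysis.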
# HEK-293T [3] = assay: Cytotoxicity against HEK293T cells up to 50 uM after 16 hrs by Celltiter-Glo luminescence assay; assay type: cell-based; settings: human
# How it was run: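 HEK-293T cells exposed for 16 hrs to varying concentrations of stimulator before toxicity was assessed.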
# 20S proteasome = assay: Stimulation of human 20S proteasome using 11 amino acid FRET peptide as substrate measured every 2 mins over 1 hr by FRET assay; assay type: protein-complex assay
# How it was run: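 Purified human 20S core particle is incubated with an 11-residue reporter peptide carrying a FRET pair, with or without stimulator. The peptide hydrolysis rate is calculated and expressed as percent increase over the basal (unstimulated) rate. EC50 comes from concentration-response curves.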
# [4] = Solubility of the compound in DMSO; assay type: physicochemical
Structure (SMILES),Activity (HEK-293T [1]),Activity [2],Activity (HEK-293T [3]),EC50 (20S proteasome),solubility [4]
CCCCCCCC/C=C\CCCCC/C=C/C(=O)Nc1ccc(O)cc1,Non-Toxic,500%,Non-Toxic,24 µM,–
CCCCCCCC/C=C\CCCCCCCC(=O)Nc1ccc(O)cc1,Non-Toxic,400%,Non-Toxic,35 µM,–
CCCCC/C=C\C/C=C\C/C=C\C/C=C\CCCC(=O)Nc1ccc(O)cc1,Non-Toxic,1000%,Toxic,28 µM,–
CCCCCC/C=C\CCCCC/C=C/C(=O)O,–,–,–,–,Insoluble
CCCCCCCC/C=C\CCCCC/C=C/C(=O)O,–,–,–,–,Insoluble
